Laboratory results reported in paper PMC12591034 (RSC Advances, 2025).

Legend:
Type in all cases: cell-based
[1] = tested on: Hep-G2 (liver) carcinoma cells; assay: Cytotoxicity, SRB assay, Hep-G2; settings: Homo sapiens, HepG2, read-out: IC50 Cytotoxicity Hep-G2
Outline: (§1)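 Sulforhodamine B (SRB) cytotoxicity assay on human A549 lung, Hep-G2 liver and MCF-7 breast carcinoma cells, run alongside non-cancer HEK-293A embryonic kidney cells. Results are given as mean ± SD from three independent experiments. IC50 was estimated by curve fitting.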

[2] = tested on: A549 (lung) carcinoma cells; assay: Cytotoxicity, SRB assay, A549; settings: Homo sapiens, A549, read-out: IC50 Cytotoxicity A549
Outline: as §1

[3] = Cytotoxicity, SRB assay, HEK-293A; settings: human, HEK-293A embryonic kidney cells (normal cells)
[4] = tested on: MCF-7 (breast) carcinoma cells; assay: Cytotoxicity, SRB assay, MCF-7; settings: Homo sapiens, MCF7, read-out: IC50 Cytotoxicity MCF-7
Outline: as §1

[5] = tested on: NO production in LPS-stimulated RAW 264.7 macrophage cells; assay: Inhibition of NO production in LPS-stimulated RAW 264.7 cells; settings: Mus musculus, RAW264.7, read-out: IC50 Inhibition of NO-production
Outline: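 RAW 264.7 murine macrophages were stimulated with LPS. NO release was measured as nitrite in the culture medium by the Griess reaction. Results are given as mean ± SD from three independent experiments. IC50 was estimated by curve fitting.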

[6] = tested on: A549, Hep-G2, and MCF-7 human cancer cell lines; assay: Cytotoxicity, SRB assay, stated across the cancer cell lines; settings: tested cell lines
Outline: as §1

With `Cc1c2ccncc2c(C)c2c1[nH]c1ccccc12` [Ellipticine, reference compound] the IC50 [1] was 1.42 ± 0.08 µM, the IC50 [2] was 1.71 ± 0.08 µM and the IC50 [3] was 1.34 ± 0.08 µM. It also gave an IC50 [4] of 1.54 ± 0.04 µM.

`C[C@H]1C(=O)CC[C@@H]2[C@]1(C)CC[C@H]1[C@@]2(C)CC[C@@]2(C)[C@@H]3CC(C)(C)CC[C@]3(C)CC[C@]12C` [Compound 5, friedelin] gave an IC50 [1] of over 100 µM, an IC50 [2] of over 100 µM and an IC50 [5] of over 100 µM. For the same compound, the IC50 [4] was over 100 µM.

`COC(=O)c1c(C)cc(O)c(C=O)c1O` [Compound 17, methyl haematommate] showed an IC50 [1] of 80.7 ± 3.59 µM, an IC50 [2] of over 100 µM and an IC50 [3] of 70.7 ± 4.44 µM. The “cytotoxic activity in words” value [6] was “weakly active”, the IC50 [5] was over 100 µM and the IC50 [4] was 99.3 ± 6.83 µM.

Work on `C[C@H]1C(=O)CC[C@@H]2[C@]1(C)CC[C@H]1[C@@]2(C)CC[C@@]2(C)[C@@H]3CC(C)(C)CC[C@]3(CO)CC[C@]12C` [Compound 7, canophyllol] yielded an IC50 [1] of 22.4 ± 1.01 µM, an IC50 [2] of 39.3 ± 1.29 µM and an IC50 [3] of 30.1 ± 1.25 µM. The IC50 [5] was 79.9 ± 1.37 µM and the IC50 [4] was 27.4 ± 1.19 µM.
